Results from ChEMBL document CHEMBL4732027, “Pyridazinone derivatives as potential anti-inflammatory agents: synthesis and biological evaluation as PDE4 inhibitors” (RSC Med Chem, 2021).
pIC50: −log10 of the molar value. Calls of active or inactive are those of the source. The rule behind the calls is not given here.

Key:
[1] = system: Macrophage; experiment: Antiinflammatory activity against LPS-treated human PBMC derived primary macrophages assessed as intricate cytoplasm at 10 uM incubated for 24 hrs by scanning electron microscopic analysis; format: functional, cell-based
How it was run: (§1)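 Human PBMCs isolated from EDTA blood (red cells lysed by hypotonic shock), grown on coverslips in RPMI 1640 + 10% heat-inactivated FBS with 25 ng/mL M-CSF for 24 h at 37 °C, 5% CO2. Non-adherent cells removed, then 24 h stimulation with LPS 10 ng/mL in 0.5% DMSO ± compound. Cells fixed in 2.5% glutaraldehyde, dehydrated in ethanol, dried with HMDS, gold-palladium coated, imaged by FE-SEM at 2 kV.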

[2] = system: Mus musculus; experiment: Antiinflammatory activity in BALB/cJRj mouse air pouch model assessed as decrease in LPS-stimulated monocyte recruitment in air pouch at 2 uM, sc measured after 6 hrs by flow cytometry analysis; format: functional, organism-based
How it was run: (§2)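 Seven-week-old BALB/cJRj mice. Dorsal subcutaneous air pouch made under isoflurane with 3 mL filtered air on day 0, refilled day 3. On day 7, 2 mL LPS (10 ng/mL) in 0.5% DMSO with compound at 2, 20 or 200 µM injected into the pouch; controls got 0.5% DMSO in saline. After 6 h, exudate collected by lavage with 2 mL 5 mM PBS-EDTA. Cells counted and stained for Ly6G and F4/80, then analysed by flow cytometry. Eight to 17 animals per group.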

[3] = system: Macrophage; experiment: Antiinflammatory activity against human PBMC derived primary macrophages assessed as reduction in LPS-induced IL-8 level at 10 uM incubated for 24 hrs by ELISA relative to control; format: functional
How it was run: (§3)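 Macrophages from human blood PBMCs, differentiated 24 h with 25 ng/mL M-CSF, non-adherent cells removed. Stimulated 24 h with 10 ng/mL E. coli LPS in 0.5% DMSO, with compound at 5–50 µM. Supernatant cytokines measured by sandwich ELISA against a recombinant standard curve. Detection limits: IL-1β 3.9, IL-6 and TNF-α 7.8, IL-8 15.7 pg/mL. Cells from 8 donors; Kruskal–Wallis then Wilcoxon–Mann–Whitney tests.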

[4] = system: Macrophage; experiment: Antiinflammatory activity against human PBMC derived primary macrophages assessed as reduction in LPS-induced vesicle number at 10 uM incubated for 24 hrs by scanning electron microscopic analysis; format: functional, cell-based; how it was run: as §1
[5] = system: Macrophage; experiment: Antiinflammatory activity against LPS-induced human PBMC derived primary macrophages assessed as increase in cell size at 10 uM incubated for 24 hrs by scanning electron microscopic analysis; format: functional, cell-based; how it was run: as §1
[6] = system: Mus musculus; experiment: Antiinflammatory activity in BALB/cJRj mouse air pouch model assessed as decrease in LPS-stimulated monocyte recruitment in air pouch at 20 uM, sc measured after 6 hrs by flow cytometry analysis (reference value: 1.9); format: functional; how it was run: as §2
[7] = target: T1, 3',5'-cyclic-AMP phosphodiesterase 4B (Homo sapiens, UniProt Q07343); experiment: Inhibition of recombinant human PDE-4B expressed in Escherichia coli at 20 uM using cAMP as substrate incubated for 60 mins by PDE4 assay kit method relative to control
T1 sequence (Q07343 whole entry): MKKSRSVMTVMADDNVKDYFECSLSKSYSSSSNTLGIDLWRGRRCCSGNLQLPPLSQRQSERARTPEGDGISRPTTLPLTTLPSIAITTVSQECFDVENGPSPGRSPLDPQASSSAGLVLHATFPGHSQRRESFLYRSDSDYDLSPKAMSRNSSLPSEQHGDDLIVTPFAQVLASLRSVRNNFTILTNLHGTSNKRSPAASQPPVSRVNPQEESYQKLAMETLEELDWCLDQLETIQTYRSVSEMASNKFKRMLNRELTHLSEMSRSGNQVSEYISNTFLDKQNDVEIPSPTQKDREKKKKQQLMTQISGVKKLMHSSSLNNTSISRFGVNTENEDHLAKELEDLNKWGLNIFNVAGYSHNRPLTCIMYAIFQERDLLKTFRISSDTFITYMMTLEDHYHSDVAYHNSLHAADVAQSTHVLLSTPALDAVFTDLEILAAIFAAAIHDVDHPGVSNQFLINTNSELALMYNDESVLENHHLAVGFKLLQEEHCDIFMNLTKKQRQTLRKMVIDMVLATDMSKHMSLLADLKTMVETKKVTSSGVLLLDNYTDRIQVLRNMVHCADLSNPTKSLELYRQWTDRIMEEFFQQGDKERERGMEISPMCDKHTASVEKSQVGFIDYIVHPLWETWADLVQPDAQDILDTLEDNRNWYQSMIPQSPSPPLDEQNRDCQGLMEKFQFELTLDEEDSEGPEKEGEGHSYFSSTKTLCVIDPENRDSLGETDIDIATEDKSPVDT
How it was run: (§4)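 Human recombinant PDE4 expressed in E. coli, incubated with cAMP and 5'-nucleotidase in 10 mM Tris-HCl pH 7.4 at 30 °C for 60 min. Released phosphate detected colorimetrically after 30 min colour development. IC50 from five concentrations by nonlinear regression; mean of two or three independent runs, each in triplicate.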

[8] = system: Macrophage; experiment: Cytotoxicity against human PBMC derived primary macrophages assessed as reduction in cell viability at 10 uM incubated for 24 hrs by LDH assay; format: cell-based
How it was run: (§5)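 Cell death in human PBMC-derived macrophages (M-CSF 25 ng/mL, 24 h) after 24 h LPS (10 ng/mL, 0.5% DMSO) plus compound at 5–50 µM. LDH activity measured in supernatant with a commercial kit, absorbance at 492 nm corrected at 700 nm. Eight donors.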

[9] = system: Macrophage; experiment: Antiinflammatory activity against LPS-treated human PBMC derived primary macrophages assessed as increase in flattened cell morphology at 10 uM incubated for 24 hrs by scanning electron microscopic analysis; format: functional, cell-based; how it was run: as §1
[10] = system: Mus musculus; experiment: Antiinflammatory activity in BALB/cJRj mouse air pouch model assessed as decrease in LPS-stimulated macrophage recruitment in air pouch at 2 to 200 uM, sc measured after 6 hrs by flow cytometry analysis; format: functional, organism-based; conditions: dose 2-200 µM; how it was run: as §2
[11] = system: Mus musculus; experiment: Antiinflammatory activity in BALB/cJRj mouse air pouch model assessed as decrease in LPS-stimulated monocyte recruitment in air pouch at 200 uM, sc measured after 6 hrs by flow cytometry analysis (reference value: 1.9); format: functional; how it was run: as §2
[12] = system: Mus musculus; experiment: Antiinflammatory activity in BALB/cJRj mouse air pouch model assessed as decrease in LPS-stimulated monocyte recruitment in air pouch at 200 uM, sc measured after 6 hrs by flow cytometry analysis relative to control; format: functional; how it was run: as §2
[13] = system: Macrophage; experiment: Antiinflammatory activity against human PBMC derived primary macrophages assessed as reduction in LPS-induced IL-8 level at 50 uM incubated for 24 hrs by ELISA relative to control; format: functional; how it was run: as §3
[14] = system: Macrophage; experiment: Antiinflammatory activity against human PBMC derived primary macrophages assessed as reduction in LPS-induced IL-6 level at 10 uM incubated for 24 hrs by ELISA relative to control; format: functional; how it was run: as §3
[15] = system: Macrophage; experiment: Antiinflammatory activity against human PBMC derived primary macrophages assessed as reduction in LPS-induced IL-8 level at 20 uM incubated for 24 hrs by ELISA relative to control; format: functional; how it was run: as §3
[16] = system: Macrophage; experiment: Antiinflammatory activity against human PBMC derived primary macrophages assessed as reduction in LPS-induced IL-6 level at 5 uM incubated for 24 hrs by ELISA relative to control; format: functional; how it was run: as §3
[17] = system: Macrophage; experiment: Antiinflammatory activity against human PBMC derived primary macrophages assessed as reduction in LPS-induced TNF-alpha level at 5 uM incubated for 24 hrs by ELISA relative to control; format: functional; how it was run: as §3
[18] = system: Macrophage; experiment: Antiinflammatory activity against human PBMC derived primary macrophages assessed as reduction in LPS-induced IL-6 level at 20 uM incubated for 24 hrs by ELISA relative to control; format: functional; how it was run: as §3
[19] = system: Macrophage; experiment: Antiinflammatory activity against human PBMC derived primary macrophages assessed as reduction in LPS-induced IL-6 level at 50 uM incubated for 24 hrs by ELISA relative to control; format: functional; how it was run: as §3
[20] = system: Macrophage; experiment: Antiinflammatory activity against human PBMC derived primary macrophages assessed as reduction in LPS-induced IL-1beta level at 20 uM incubated for 24 hrs by ELISA relative to control; format: functional; how it was run: as §3
[21] = system: Mus musculus; experiment: Antiinflammatory activity in BALB/cJRj mouse air pouch model assessed as decrease in LPS-stimulated macrophage recruitment in air pouch at 2 to 20 uM, sc measured after 6 hrs by flow cytometry analysis; format: functional, organism-based; conditions: dose 2-20 µM; how it was run: as §2
[22] = target: T1, 3',5'-cyclic-AMP phosphodiesterase 4B; experiment: Inhibition of recombinant human PDE-4B expressed in Escherichia coli using cAMP as substrate incubated for 60 mins by PDE4 assay kit method; how it was run: as §4
[23] = system: Macrophage; experiment: Antiinflammatory activity against human PBMC derived primary macrophages assessed as reduction in LPS-induced IL-1beta level at 50 uM incubated for 24 hrs by ELISA relative to control; format: functional; how it was run: as §3
[24] = system: Macrophage; experiment: Antiinflammatory activity against human PBMC derived primary macrophages assessed as reduction in LPS-induced cell morphology changes at 50 uM incubated for 24 hrs by scanning electron microscopic analysis; format: functional, cell-based; how it was run: as §1
[25] = system: Macrophage; experiment: Antiinflammatory activity against human PBMC derived primary macrophages assessed as reduction in LPS-induced TNF-alpha level at 50 uM incubated for 24 hrs by ELISA relative to control; format: functional; how it was run: as §3
[26] = system: Mus musculus; experiment: Antiinflammatory activity in BALB/cJRj mouse air pouch model assessed as decrease in LPS-stimulated monocyte recruitment in air pouch at 2 to 20 uM, sc measured after 6 hrs by flow cytometry analysis; format: functional, organism-based; conditions: dose 2-20 µM; how it was run: as §2
[27] = system: Macrophage; experiment: Cytotoxicity against human PBMC derived primary macrophages assessed as reduction in cell viability at 5 to 50 uM incubated for 24 hrs by LDH assay; format: cell-based; conditions: dose 5-50 µM; how it was run: as §5
[28] = Lipophilicity, logP of compound; format: physicochemical; conditions: octanol/water
How it was run: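 LogP calculated with software, not measured.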

For `O=C(Nc1c(Cl)cncc1Cl)c1ccc(OC(F)F)c(OCC2CC2)c1` [ROFLUMILAST], the Activity [1] was “Active”, the inhibition [2] was “inactive” and the inhibition at 10 µM [3] was 10%. For the same molecule, the Activity [4] was “Active”, the Activity [5] was “Active” and the “fold change (FC)” value [6] was 3.5. For the same molecule, the inhibition [7] was 74.6%, the Activity [8] was “Non-Toxic” and the Activity [9] was “Active”. The inhibition [10] was “inactive” and the “fold change (FC)” value [11] was 2.

Work on `CC1=NNC(=O)C(c2c[nH]c3ccc(F)cc23)C1` (stereo not given) yielded an inhibition [7] of 12.8%.

`COc1ccc2[nH]cc(-c3cc(C)nn(C)c3=O)c2c1` showed an inhibition [7] of 21.8%.

In the case of `COc1ccc2[nH]cc(C3CC(C)=NN(Cc4ccccc4)C3=O)c2c1` (stereo not given), the inhibition [7] was 28.9%.

Molecule `CC1=NN(C)C(=O)C(c2c[nH]c3ccccc23)C1` (stereo not given) has an inhibition [7] of 8.7%.

Molecule `CC(C)Cn1c(=O)n(C)c(=O)c2nc[nH]c21` has an inhibition [7] of 38%.

Molecule `CC1=NNC(=O)C(c2c[nH]c3ccc(I)cc23)C1` (stereo not given) has an inhibition [7] of 2.2%.

Work on `Cc1cc(-c2c[nH]c3ccccc23)c(=O)[nH]n1` yielded an inhibition [7] of 45.6%.

`CC1=NN(Cc2ccccc2)C(=O)C(c2c[nH]c3ccccc23)C1` (stereo not given) showed an inhibition [7] of 17.7%.

For `CC1=NN(Cc2ccccc2)C(=O)C(c2c[nH]c3ccc(Br)cc23)C1` (stereo not given), the inhibition [7] was 8.7%.

Molecule `COc1ccc2[nH]cc(C3CC(C)=NN(C)C3=O)c2c1` (stereo not given) has an inhibition [7] of 13.4%.

Molecule `CC1=NN(Cc2ccccc2)C(=O)C(c2c[nH]c3ccc(I)cc23)C1` (stereo not given) has an inhibition [7] of 4.5%.

`CC1=NNC(=O)C(c2c[nH]c3ccc(Br)cc23)C1` (stereo not given) gave an inhibition [7] of 9.8%.

`Cc1cc(-c2c[nH]c3ccccc23)c(=O)n(Cc2ccccc2)n1` gave an inhibition [7] of 30.1%.

With `Cc1cc(-c2c[nH]c3ccc(I)cc23)c(=O)[nH]n1` the inhibition [7] was 5.9%.

`CC1=NNC(=O)C(c2c[nH]c3ccccc23)C1` (stereo not given) showed an inhibition [7] of 32.3%.

With `Cc1cc(-c2c[nH]c3ccc([N+](=O)[O-])cc23)c(=O)[nH]n1` the inhibition [7] was 26.8%.

`CC1=NN(Cc2ccccc2)C(=O)C(c2c[nH]c3ccc(F)cc23)C1` (stereo not given) gave an inhibition [7] of 9.4%.

`COc1ccc2[nH]cc(C3CC(C)=NNC3=O)c2c1` (stereo not given) gave an inhibition [7] of 37.5%.

With `Cc1cc(-c2c[nH]c3ccc(Br)cc23)c(=O)[nH]n1` the inhibition [7] was 16.8%.

`Cc1cc(-c2c[nH]c3ccc(F)cc23)c(=O)[nH]n1` showed an inhibition [7] of 23.6%.

With `Cc1cc(-c2c[nH]c3ccc(I)cc23)c(=O)n(Cc2ccccc2)n1` the inhibition [7] was 8.9%.

In the case of `COc1ccc2[nH]cc(-c3cc(C)n[nH]c3=O)c2c1`, the inhibition in vivo at 200 µM [12] was 69%, the inhibition at 50 µM [13] was 25% and the inhibition at 10 µM [14] was 23%. It also gave an inhibition at 20 µM [15] of 16%, an inhibition at 5 µM [16] of 16% and an inhibition at 5 µM [17] of 43%. The inhibition at 20 µM [18] was 28%, the inhibition at 50 µM [19] was 21% and the inhibition at 20 µM [20] was 58%. For the same molecule, the inhibition [21] was “Active”, the pIC50 [22] was 6.60 and the inhibition [7] was 63.9%. The inhibition at 50 µM [23] was 54%, the Activity [24] was “Active” and the inhibition at 50 µM [25] was 47%. The inhibition [26] was “Active”, the Activity [27] was “Non-Toxic” and the logP [28] was 0.43.

`Cc1cc(-c2c[nH]c3ccc(Br)cc23)c(=O)n(Cc2ccccc2)n1` gave an inhibition [7] of 14.2%.

Molecule `Cc1cc(-c2c[nH]c3ccccc23)c(=O)n(C)n1` has an inhibition [7] of 15.3%.

`Cc1cc(-c2c[nH]c3ccc(F)cc23)c(=O)n(Cc2ccccc2)n1` gave an inhibition [7] of 17.6%.

`COc1ccc2[nH]cc(-c3cc(C)nn(Cc4ccccc4)c3=O)c2c1` showed an inhibition [7] of 49.1%.

With `CC1=NNC(=O)C(c2c[nH]c3ccc([N+](=O)[O-])cc23)C1` (stereo not given) the inhibition [7] was 19.5%.
